Data from paper PMC3734847 (Integrative biology : quantitative biosciences from nano to …, 2012).
pIC50: −log10 of the molar value. Where “and” joins values, the source holds several entries; their conditions need not be identical. Identical values can stand only once. Entries after “also recorded” stand apart in the source; their conditions may differ. Like-named read-outs stand apart in the source and are kept apart here.

Assays:
[1] = system: NF-κB signaling pathway; experiment: Western blotting of xenograft tumor extracts for the NF-κB signaling pathway; assay type: in vivo, athymic nude mice; conditions: 6 weeks, Western blot
Summary of the method: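 Tu212 cells (2 × 10^6) implanted s.c. in female athymic nude mice. Mice (n=10/group) dosed i.p. once daily, 5 days/week, with test compound at 12.5 or 25 mg/kg, or with vehicle (0.5% CMC/10% DMSO in water). Tumors lysed in RIPA buffer with protease inhibitors for 30 min on ice, then cleared at 13,000 rpm for 15 min at 4°C. 100 μg protein run on 10% SDS-PAGE and transferred to PVDF.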

[2] = Pharmacokinetic study of EF31 i.p. in mice; assay type: in vivo, ND4 Swiss Webster mice; conditions: mouse; for AUC(0-inf) / Vd/F / half-life / Cmax / Tmax: male, ND4 Swiss Webster, plasma, ip; for Cmax / Tmax: mouse plasma; for Tmax: DMSO/0.5% CMC (10%/90%)
Summary of the method: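 Male ND4 Swiss Webster mice (25–30 g) got one i.p. dose of 12.5 or 25 mg/kg in 10% DMSO/0.5% CMC. One submandibular blood sample per mouse, under ketamine/xylazine, at 0.08, 0.25, 0.5, 1, 2, 3, 4 or 6 h (n=3/time point). Heparinized plasma stored at −80°C, deproteinated with acetonitrile and run on LC/MS/MS with internal standard.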

[3] = Aqueous solubility by laser nephelometry; assay type: physicochemical; conditions: phosphate buffered saline with 1% DMSO, pH 7.4
[4] = Serum chemistry profile and pathologic examination of normal organs; assay type: in vivo, mice; conditions: 12.5 and 25 mg/kg i.p.
[5] = system: Tu212 SCC xenografts; experiment: EF31 i.p. therapy of Tu212 SCC xenografts in female athymic nude mice; assay type: in vivo
[6] = system: Tu212 SCC cells; experiment: Neutral Red dye cell viability; assay type: cell-based, human
Summary of the method: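 Tu212 cells grown in DMEM/F12 with 10% FBS, penicillin/streptomycin and 2 mM L-glutamine at 37°C, 5% CO2. Plated in 96 wells and left overnight to adhere. Test compound (0–20 μM) or 0.1% DMSO vehicle added in triplicate. Neutral Red (50 μg/mL in fresh medium) added for 30 min at 37°C, then two PBS washes. Dye eluted with 0.5 N HCl/35% ethanol and read at OD570. Blank subtracted and triplicates averaged.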

[7] = system: Tu212 SCC xenografts; experiment: H & E staining and immunohistochemistry of xenograft tumor tissues; assay type: in vivo, athymic nude mice
[8] = 12.5 and 25 mg/kg i.p., dose-dependent
[9] = 12.5 mg/kg, 12.5 mg/kg i.p. single dose
[10] = 25 mg/kg, 25 mg/kg i.p. single dose

SMILES: O=C1C(=Cc2ccccn2)CNCC1=Cc1ccccn1 [EF31, 3,5-bis(2-pyridinylmethylidene)-4-piperidone]
- level of phosphorylated IKKα in tumors vs control ([1]; 25 mg/kg i.p.): reduced
- level of total IKKα in tumors vs control ([1]; 25 mg/kg i.p.): increased in a dose-dependent manner
- level of IκBα phosphorylated at serine 32 and 36 in tumors ([1]; 12.5 and 25 mg/kg i.p.): increased
- level of phosphorylated IKKβ in tumors ([1]; 12.5 and 25 mg/kg i.p.): reduced
- level of phosphorylated NF-κB p65 at Ser276 in tumors [1, 8]: decreased
- level of total IKKβ in tumors [1, 8]: increased
- level of total IκBα in tumors [1, 8]: decreased
- level of total p65 in tumors [1, 8]: decreased
- AUC(0-inf) ([2]; 12.5 mg/kg): 3390 ng·h/mL
- Vd/F ([2]; 12.5 mg/kg): 11.5 L/kg
- half-life ([2]; 12.5 mg/kg): 2.2 h
- Cmax [2, 9]: 1070 ng/mL
- Tmax [2, 9]: 0.25 h
- AUC(0-inf) ([2]; 25 mg/kg): 7770 ng·h/mL
- Vd/F ([2]; 25 mg/kg): 11.1 L/kg
- half-life ([2]; 25 mg/kg): 2.4 h
- Cmax [2, 10]: 2130 ng/mL
- Tmax [2, 10]: 0.5 h
- estimated volumes of distribution ([2]; 12.5 and 25 mg/kg i.p.): ~ 11 L/kg
- solubility at 90 min [3]: 13 µg/mL and 47 µM
- pathologic examination (hematoxylin-eosin) of liver, kidneys, lungs and spleen ([4]; n = 5/group): normal
- serum chemistry profile ([4]; treated mice, normal values from the University of Minnesota): all within the normal values
- tumor size vs vehicle control ([5]; 12.5 mg/kg i.p. once/day 5 days/week, n = 10, p < 0.05–0.01): reduced tumor size significantly
- dose relative to maximally tolerated dose (MTD) ([5]; 25 mg/kg i.p.): may be above the maximally tolerated dose
- animals died, apparently due to treatment ([5]; 25 mg/kg i.p. group, n = 10): three
- tumor size / tumor growth vs vehicle control ([5]; 25 mg/kg i.p. once/day 5 days/week, n = 10, p < 0.05–0.01): inhibited tumor growth almost completely; also recorded: reduced tumor size significantly
- temporary reduction of body weight ([5]; 25 mg/kg i.p., on average, regained as treatment continued): ~ 10%
- suppression of tumor growth, dose dependence ([5]; 12.5 and 25 mg/kg i.p. daily 5 days a week for over one month): dose-dependent suppression of tumor growth
- pIC50 ([6]; Homo sapiens, TU212, read-out: IC50, viable cells): 5.15
- degree of IHC staining of phosphorylated IκBα in tumors ([7]; 0, 12.5 and 25 mg/kg i.p. daily 5 days a week for 5 weeks): stronger in tumors treated at 25 mg/kg than 12.5 mg/kg, which is stronger than that in the control
- H & E staining of tumor tissues ([7]; 25 mg/kg i.p. daily 5 days a week for 5 weeks): tumor cells are replaced with fibrous scar tissue

SMILES: O=C1/C(=C/c2ccccc2F)CNC/C1=C\c1ccccc1F [EF24, reference compound]
- pIC50 ([6]; read-out: IC50, viable cells, Tu212 cells, Neutral Red Dye assay, 0–20 μM, triplicate, 48 hours (Fig. 1 legend; methods: 72 h)): 5.10
